Screening data as filed in PubChem.
Rows were chosen to be rich in hits. Some 3.8% of all compounds tested hit in one or more screens of this group.
RGS4 inh = RGS4 inhibitors, primary screen, cell-based, HEK293 M3R inducible RGS4, calcium flux | 0.45% of 310,000 active | AID 463165, 2010 | Regulator of G-protein signaling 4 (Homo sapiens), P49798 | B-score at 10 µM | Fluo-4 calcium flux; hits give high values; triggered by carbachol at its EC20;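 active means B-score, a plate-corrected calcium signal, over three deviations above library mean, with baseline fluorescence within five deviations of library mean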;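 further: RGS4 expression induced by doxycycline in cells with stable M3 receptor; B-score is computed from the integrated fluorescence ratio over baseline after carbachol; higher B-score means a larger calcium signal and so more RGS4 inhibition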
Target sequence (P49798 whole entry, looked up): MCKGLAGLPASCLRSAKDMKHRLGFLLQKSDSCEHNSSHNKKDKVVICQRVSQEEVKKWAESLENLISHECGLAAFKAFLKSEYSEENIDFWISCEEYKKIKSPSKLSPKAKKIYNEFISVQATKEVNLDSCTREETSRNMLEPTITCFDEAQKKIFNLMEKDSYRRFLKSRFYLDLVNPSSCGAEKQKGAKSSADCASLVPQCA
MrgX1 allo act = positive allosteric modulators of MrgX1, primary screen, HEK293 cells, Fluo-4 calcium flux. Mas-related G-protein coupled receptor member X1 (Homo sapiens), Q96LB2. FDSS; hits give high values. B-score at 10 µM. 0.63% of 310,000 active. AID 588675, 2011;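 active means plate-corrected calcium response at least 3 library SD above typical, normal starting fluorescence, not activating the receptor alone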;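 further: compound read alongside a low EC10 to EC30 dose of BAM8-22 agonist; peak minus trough fluorescence over baseline measured at the second addition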
Target sequence (Q96LB2 whole entry, looked up): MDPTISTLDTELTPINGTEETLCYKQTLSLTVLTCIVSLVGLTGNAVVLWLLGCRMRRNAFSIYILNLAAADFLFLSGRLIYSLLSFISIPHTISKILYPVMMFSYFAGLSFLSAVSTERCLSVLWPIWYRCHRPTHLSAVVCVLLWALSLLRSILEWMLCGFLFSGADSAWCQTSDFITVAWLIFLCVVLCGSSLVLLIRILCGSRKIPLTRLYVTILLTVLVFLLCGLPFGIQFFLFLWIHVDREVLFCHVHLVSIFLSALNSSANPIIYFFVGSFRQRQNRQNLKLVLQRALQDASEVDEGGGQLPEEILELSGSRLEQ
MrgX1 antag = antagonists of human MrgX1 receptor, primary screen, HEK293 cells, Fluo-4 calcium flux. Mas-related G-protein coupled receptor member X1 (Homo sapiens), Q96LB2. BAM8-22 antagonism; hits give low values. B-score at 10 µM. 1.3% of 310,000 active. AID 588676, 2011;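 active means calcium-response B-score plate-corrected more than 3 library SD below zero, starting fluorescence within 5 deviations, no agonist response on first addition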;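 further: peak minus trough fluorescence over baseline after final BAM8-22 challenge near maximal dose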
RGS4 act = RGS4 potentiators or activators, primary screen, cell-based, HEK293 M3R inducible RGS4, calcium flux; carbachol calcium flux Fluo4; hits give low values; B-score at 10 µM; 0.92% of 310,000 active; AID 463111, 2010;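 active means B-score of the integrated calcium signal more than 4 SD below the library mean, with starting fluorescence not abnormally high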;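 further: negative B-score means reduced calcium response which marks RGS4 activation or potentiation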
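Reagent: ECmax carbachol challenge; Test system: M3R-expressing HEK293 line, RGS4 induced by doxycycline; Schedule: overnight RGS4 induction, 30 min dye load 37 °C, 20 min compound RT; Detection: calcium dye Fluo4 fluorescence; Read-out: Agonist-evoked peak-minus-minimum fluorescence over baseline, integrated ratio, B score.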
Lipid droplet = inhibitors of hepatocyte lipid droplet formation, primary screen, imaging, high-throughput imaging, BODIPY stain. AML12 mouse hepatocytes, oleate lipid droplets. inhibition, % at 6.5 µM. 0.4% of 240,000 active. AID 1656, 2009;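 active means lipid droplet intensity inhibited by at least 50%, with more than 500 cells counted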
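Material – AML12 mouse liver cells · Also added – oleate loading, 100 µM · Compound dosing – 6.5 µM single-point dosing · Times – overnight treatment with compound plus oleate · Measured by – fluorescence imaging, 20x objective, two fields per well · Read-out – percent inhibition of filter-corrected integrated lipid droplet intensity per well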
MrgX1 agonist = agonists of human MrgX1 receptor, primary screen, HEK293 cells, Fluo-4 calcium flux | Fluo-4 calcium fluorescence, agonist mode; hits give high values | B-score at 10 µM | Mas-related G-protein coupled receptor member X1 (Homo sapiens), Q96LB2 | 0.44% of 310,000 active;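 active means calcium response B-score plate-corrected fluorescence ratio at least 3 library SD, with starting fluorescence B-score inside 5 SD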
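Assay system: stable human MrgX1 HEK293 cell line. Quantity: 15,000 cells per well. Schedule: cells plated overnight, dye loaded 0.5 h 37 °C, 0.5 h room temperature. Detection: Fluo-4 NW calcium-flux fluorescence, kinetic read. Read-out basis: peak-minus-minimum fluorescence over baseline, converted to B scores. Control set: positive and negative control wells on each plate.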
MrgX1 ag reconf = MrgX1 receptor agonists, duplicate retest, confirmation, HEK293 cells, Fluo-4 calcium flux. shares compounds with MrgX1 agonist. Fluo-4 calcium fluorescence, FDSS. activation, % at 10 µM. 78% of 600 active;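 active means calcium signal rise, corrected for plate position, at least 3 library SD high, with starting brightness within 5 such deviations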
HEK293 Ca flux = nonspecific calcium signal in parental HEK293, confirmation, counter-screen for MrgX1 antagonist project, parental HEK293 cells, Fluo-4 calcium flux. fluorescence ratio F(max-min)/F0 at 10 µM. AID 624111, 2012. Fluo-4 calcium fluorescence, FDSS. 2% of 4,000 active. shares compounds with MrgX1 antag;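 active means duplicate-averaged calcium fluorescence ratio at least three times the standard deviation of buffer wells, a nonspecific response in parental cells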
HEK293 Ca counter = calcium response in parental HEK293 cells, primary screen, counter-screen for MrgX1 allosteric activator project, cell-based, Fluo-4 calcium flux, duplicate; shares compounds with MrgX1 antag; Fluo-4 fluorescence ratio; hits give high values; fluorescence ratio F(max-min)/F0 at 10 µM; 0.4% of 4,000 active; AID 624114, 2012;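 active means calcium fluorescence ratio, averaged over duplicates, at least 3 SD of the buffer-well ratio, meaning a nonspecific response in receptor-free cells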;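 further: untransfected parental HEK293 lacking MrgX1 used as counterscreen for MrgX1 allosteric activators; fluorescence change taken during the second addition on a kinetic imager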
HEK293 Ca cntr2 = calcium response in parental HEK293 cells, primary screen, counter-screen for MrgX1 agonist project, cell-based, Fluo-4 calcium flux, duplicate, agonist mode; shares compounds with MrgX1 antag; Fluo-4 calcium fluorescence (FDSS); hits give high values; fluorescence ratio F(max-min)/F0 at 10 µM; 8.7% of 4,000 active; AID 624115, 2012;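 active means calcium fluorescence ratio at least three times the spread of buffer wells, meaning a non-specific response in parental cells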
The depositor's hits bear a star.

What do the screens show for `COc1ccc(-c2cc(=Nc3c(C)n(C)n(-c4ccccc4)c3=O)c3ccccc3o2)cc1`?
RGS4 inh: inactive; MrgX1 allo act: inactive; MrgX1 antag: inactive; RGS4 act: inactive; Lipid droplet: 0.4; MrgX1 agonist: inactive

How did COc1ccc(Br)cc1CSC(=N)N do in these assays?
RGS4 inh: inactive; MrgX1 allo act: inactive; MrgX1 antag: inactive; RGS4 act: inactive; Lipid droplet: -22.8; MrgX1 agonist: 34.1*; MrgX1 ag reconf: 147.8%*; HEK293 Ca flux: inactive; HEK293 Ca counter: inactive; HEK293 Ca cntr2: inactive

What do the screens show for `Cc1ccc(NS(=O)(=O)c2ccc(C(=O)N3CC(C)OC(C)C3)cc2)cc1` (stereo not drawn)?
RGS4 inh: inactive; MrgX1 allo act: inactive; MrgX1 antag: inactive; RGS4 act: inactive; Lipid droplet: -23.0; MrgX1 agonist: 28.9*; MrgX1 ag reconf: 151.4%*; HEK293 Ca flux: inactive; HEK293 Ca counter: inactive; HEK293 Ca cntr2: inactive

Results for CCCOc1ccc2oc(=O)c3c(c2c1)CCCN3C(=O)CN(C)Cc1ccccc1 ?
RGS4 inh: inactive; MrgX1 allo act: inactive; MrgX1 antag: inactive; RGS4 act: inactive; MrgX1 agonist: inactive

What do the screens show for `CC(=O)c1ccc(OC(C)C)c(CSC(=N)N)c1`?
RGS4 inh: inactive; MrgX1 allo act: inactive; MrgX1 antag: inactive; RGS4 act: inactive; Lipid droplet: -0.7; MrgX1 agonist: 38*; MrgX1 ag reconf: 198.8%*; HEK293 Ca flux: inactive; HEK293 Ca counter: inactive; HEK293 Ca cntr2: inactive

Results for COc1ccc2c(c1)CCCN2C(N)=Nc1ccc(Cl)cc1 ?
RGS4 inh: inactive; MrgX1 allo act: inactive; MrgX1 antag: inactive; RGS4 act: inactive; Lipid droplet: -1.3; MrgX1 agonist: 32.9*; MrgX1 ag reconf: inactive; HEK293 Ca flux: inactive; HEK293 Ca counter: inactive; HEK293 Ca cntr2: inactive

Results for CC(C)C1C(c2ccccc2)N(C)C(c2ccccc2)CC1(O)c1ccccc1 (stereo not drawn) ?
RGS4 inh: inactive; MrgX1 allo act: inactive; MrgX1 antag: inactive; RGS4 act: inactive; Lipid droplet: 16.3; MrgX1 agonist: inactive

What do the screens show for `CC(C)(C)Nc1c2ccccc2nc2ccccc12`?
RGS4 inh: inactive; MrgX1 allo act: inactive; MrgX1 antag: inactive; RGS4 act: inactive; Lipid droplet: 7.8; MrgX1 agonist: 35.2*; MrgX1 ag reconf: 156.8%*; HEK293 Ca flux: inactive; HEK293 Ca counter: inactive; HEK293 Ca cntr2: inactive

What do the screens show for `COc1ccnc(CSC(N)=Nc2ccc(F)cc2)c1`?
RGS4 inh: inactive; MrgX1 allo act: inactive; MrgX1 antag: inactive; RGS4 act: inactive; Lipid droplet: -6.3; MrgX1 agonist: 75.1*; MrgX1 ag reconf: 383.3%*; HEK293 Ca flux: inactive; HEK293 Ca counter: inactive; HEK293 Ca cntr2: 75.4*

What do the screens show for `O=C(NC1CCCC1)c1ccc(CS(=O)(=O)c2ccc(Br)cc2)o1`?
RGS4 inh: inactive; MrgX1 allo act: inactive; MrgX1 antag: inactive; RGS4 act: inactive; MrgX1 agonist: inactive

How did O=C(COC(=O)c1ccc(Br)o1)Nc1cccc(S(=O)(=O)N2CCCCCC2)c1 do in these assays?
RGS4 inh: inactive; MrgX1 allo act: inactive; MrgX1 antag: inactive; RGS4 act: inactive; Lipid droplet: -4.4; MrgX1 agonist: inactive

How did Fc1cccc(NCCc2c[nH]c3ccccc23)n1 do in these assays?
RGS4 inh: inactive; MrgX1 allo act: inactive; MrgX1 antag: inactive; RGS4 act: inactive; MrgX1 agonist: 27.7*; MrgX1 ag reconf: 116.2%*; HEK293 Ca flux: inactive; HEK293 Ca counter: inactive; HEK293 Ca cntr2: inactive

Results for CCCN(C(=O)Cc1ccc(S(=O)(=O)N2CCOCC2)s1)c1c(N)n(Cc2ccccc2)c(=O)[nH]c1=O ?
RGS4 inh: inactive; MrgX1 allo act: inactive; MrgX1 antag: inactive; RGS4 act: inactive; Lipid droplet: -16.0; MrgX1 agonist: inactive

How did CCCC(=O)N1CCCC(C(=O)c2cccc(OC(C)C)c2)C1 (stereo not drawn) do in these assays?
RGS4 inh: inactive; MrgX1 allo act: inactive; MrgX1 antag: inactive; RGS4 act: inactive; MrgX1 agonist: inactive

Results for CN1CCN(C(=O)CSc2nc(-c3ccncc3)ccc2C#N)CC1 ?
RGS4 inh: inactive; MrgX1 allo act: inactive; MrgX1 antag: inactive; RGS4 act: inactive; MrgX1 agonist: 34.5*; MrgX1 ag reconf: 158.3%*; HEK293 Ca flux: inactive; HEK293 Ca counter: inactive; HEK293 Ca cntr2: inactive

How did CN(C)c1ccc(/C=C/c2nc3ccccc3c(=O)[nH]2)cc1 do in these assays?
RGS4 inh: inactive; MrgX1 allo act: inactive; MrgX1 antag: inactive; RGS4 act: -7.05*; Lipid droplet: -6.8; MrgX1 agonist: 26.7*; MrgX1 ag reconf: inactive; HEK293 Ca flux: inactive; HEK293 Ca counter: inactive; HEK293 Ca cntr2: 55.2*

Results for Cc1cccc(C(=O)NC(=S)NNC(=O)Cc2ccccc2)c1 ?
RGS4 inh: inactive; MrgX1 allo act: inactive; MrgX1 antag: inactive; RGS4 act: inactive; Lipid droplet: -3.9; MrgX1 agonist: 119*; MrgX1 ag reconf: 638.0%*; HEK293 Ca flux: inactive; HEK293 Ca counter: inactive; HEK293 Ca cntr2: 137*

How did O=C(NNC(=O)c1cc(-c2ccc(Cl)cc2)nc2ccccc12)c1csc(N2CCOCC2)n1 do in these assays?
RGS4 inh: inactive; MrgX1 allo act: inactive; MrgX1 antag: inactive; RGS4 act: inactive; MrgX1 agonist: inactive
